The test system of assay [1] is HT-29. Kind of assay: Cytotoxicity against human HT-29 cells assessed as compound concentration causing 30% reduction in formazan product formation after 48 hrs by MTS assay. The assay is classed as functional. To be noted: HT-29, 48 h. Put shortly: (§1)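 HT-29, HepG2 and MCF7 cells were exposed to increasing concentrations for 48 h. MTS reagent was then added directly to the wells, incubated a further 4 h, and absorbance read at 490 nm. MAIC30 is the concentration reducing formazan formation by 30%, from a best-fit curve versus log concentration.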
A general note: Formazan colour is commonly taken as a measure of viable cells.

Assay [2] has as its system U-937. The assay is described as follows: Induction of apoptosis in human U937 cells at 100 uM after 24 hrs by acridine orange staining based microscopy. It is filed as functional, cell-based. The procedure, abridged: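 U937 cells were treated for 24 h at 37 °C with 1–100 µM compound or vehicle, then stained with acridine orange. Over 600 cells were scored by fluorescence microscopy; apoptosis was defined as uniformly stained nuclei with chromatin condensation or nuclear fragmentation. Mean and SD of at least three determinations.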

In assay [3] the test system is HeLa. Kind of assay: Cytotoxicity against human HeLa cells assessed as cell viability after 24 hrs. The assay is classed as functional, cell-based. The procedure, abridged:
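MOLT-3, THP-1 and HeLa cells were treated with increasing concentrations for 24 h at 37 °C, 5% CO₂. Total cells were counted by haemocytometer with trypan blue. IC50 is the concentration cutting total cell count by 50%, taken from a best-fit curve of the value versus log concentration.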

Assay [4] has as its system MOLT-3. Kind of assay: Cytotoxicity against human MOLT3 cells assessed as cell viability after 24 hrs. The assay is classed as functional, cell-based. To be noted: MOLT-3, 24 h.
The test system of assay [5] is MOLT-3. Kind of assay: Cytotoxicity against human MOLT3 cells after 24 hrs by trypan blue exclusion assay. The assay is classed as functional.
For assay [6], the system named is HepG2. The assay is described as follows: Cytotoxicity against human HepG2 cells assessed as cell viability after 48 hrs. As to conditions: HepG2, 48 h. The assay is classed as functional, cell-based. Put shortly: (§2)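 HT-29, HepG2 and MCF7 cells were treated in wells with increasing concentrations for 48 h at 37 °C, 5% CO₂. Total cell count was taken by haemocytometer. IC50 is the concentration inhibiting total count by 50%, from a best-fit curve of the value versus log concentration.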

For assay [7], the system named is THP-1. Kind of assay: Induction of apoptosis in human THP1 cells after 24 hrs by acridine orange staining based fluorescence microscopy. It is filed as functional. The procedure, abridged: (§3)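 HeLa, MOLT-3 and THP-1 cells were treated with increasing concentrations for 24 h, then stained with acridine orange and more than 600 cells scored by fluorescence microscopy for condensed or fragmented nuclei. AC30 is the concentration giving 30% apoptotic cells, from a best-fit curve versus log concentration.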

The subject of assay [8] is MOLT-3. The assay is described as follows: Induction of apoptosis in human MOLT3 cells after 24 hrs by acridine orange staining based fluorescence microscopy. It is filed as functional. The procedure, abridged:
as §3

The test system of assay [9] is HepG2. Kind of assay: Cytotoxicity against human HepG2 cells after 48 hrs by trypan blue exclusion assay. The assay is classed as functional. The procedure, abridged:
(§4)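 Adherent HT-29, HepG2 and MCF7 cells were seeded in 96 wells with increasing concentrations and incubated 48 h at 37 °C, 5% CO₂. Trypan blue exclusion was done directly in the culture wells. CC30 is the concentration giving 30% cytotoxicity, from a best-fit curve versus log concentration.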

For assay [10], the system named is THP-1. The assay is described as follows: Cytotoxicity against human THP1 cells after 24 hrs by trypan blue exclusion assay. It is filed as functional.
Assay [11] concerns HeLa. Kind of assay: Cytotoxicity against human HeLa cells after 24 hrs by trypan blue exclusion assay. The assay is classed as functional. The procedure, abridged:
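MOLT-3, THP-1 or HeLa cells were grown in RPMI 1640 with 5–10% FBS; for THP-1 the medium also held 10 mM HEPES, 1 mM pyruvate and 4.5 g/L glucose. Cells were seeded in 96 wells with increasing compound concentrations and incubated 24 h at 37 °C, 5% CO₂. CC30 is the concentration giving 30% trypan blue-positive cells, taken from a best-fit curve of y versus log x.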

Assay [12] has as its system U-937. Kind of assay: Induction of apoptosis in human U937 cells expressing pMEP assessed as expression of Bcl-2 protein at 1 to 100 uM by acridine orange based microscopy. It is filed as functional, cell-based. The procedure, abridged:
(§5)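 U937 stable transfectants carrying murine bcl-2 (U937mBCL2) or empty pMEP vector were kept in medium with hygromycin B 50 µg/mL. They were treated for 24 h with compound or DMSO. Apoptotic nuclei were scored by fluorescence microscopy after acridine orange staining; mean and SD of three determinations.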

Assay [13] deals with HepG2. The assay is described as follows: Cytotoxicity against human HepG2 cells assessed as compound concentration causing 30% reduction in formazan product formation after 48 hrs by MTS assay. The assay is classed as functional. As to conditions: HepG2, 48 h. Put shortly: as §1
Assay [14] concerns MCF7. Kind of assay: Cytotoxicity against human MCF7 cells assessed as compound concentration causing 30% reduction in formazan product formation after 48 hrs by MTS assay. It is filed as functional. To be noted: MCF7, 48 h. The procedure, abridged:
as §1

Assay [15] has as its system U-937. Kind of assay: Induction of apoptosis in human U937 cells expressing mouse Bcl-2 gene assessed as expression of Bcl-2 protein at 1 to 100 uM by acridine orange based microscopy. The assay is classed as functional, cell-based. Put shortly: as §5
Assay [16] has as its system MCF7. The assay is described as follows: Cytotoxicity against human MCF7 cells assessed as cell viability after 48 hrs. It is filed as functional, cell-based. As to conditions: MCF7, 48 h. The procedure, abridged:
as §2

Assay [17] deals with HT-29. Kind of assay: Cytotoxicity against human HT-29 cells assessed as cell viability after 48 hrs. The assay is classed as functional, cell-based. To be noted: HT-29, 48 h. Put shortly:
as §2

Assay [18] deals with HT-29. The assay is described as follows: Cytotoxicity against human HT-29 cells after 48 hrs by trypan blue exclusion assay. The assay is classed as functional. Put shortly: as §4
In assay [19] the test system is U-937. The assay is described as follows: Cytotoxicity against human U937 cells assessed as induction of cell death at 1 to 100 microM after 24 hrs by trypan blue exclusion method. The assay is classed as functional, cell-based.
The test system of assay [20] is HeLa. The assay is described as follows: Induction of apoptosis in human HeLa cells after 24 hrs by acridine orange staining based fluorescence microscopy. It is filed as functional. The procedure, abridged:
as §3

Assay [21] concerns THP-1. The assay is described as follows: Cytotoxicity against human THP1 cells assessed as cell viability after 24 hrs. It is filed as functional, cell-based. As to conditions: THP-1, 24 h.
In assay [22] the test system is MCF7. The assay is described as follows: Cytotoxicity against human MCF7 cells after 48 hrs by trypan blue exclusion assay. It is filed as functional. The procedure, abridged:
as §4

The structures appear in SMILES notation. The source made the active and inactive calls. Some results are limits rather than exact numbers.

One may read the IC30 as the concentration at which the effect reaches the 30% level. One may read the IC50 as the point on the concentration scale where inhibition reaches its midpoint.

For the molecule `CC(=O)OC[C@H]1O[C@@H](SSCc2ccc(CSS[C@@H]3O[C@H](COC(C)=O)[C@H](OC(C)=O)[C@H](OC(C)=O)[C@H]3OC(C)=O)cc2)[C@H](OC(C)=O)[C@@H](OC(C)=O)[C@H]1OC(C)=O`, the results for the IC30 in assay [1], in assay [13] and in assay [14] were 23 µM, 30 µM and 63 µM, respectively. For the same molecule, the result in assay [2], in [12] and in assay [19] was Active. Moreover, the IC50 in assay [3] was over 100 µM; in assay [4] it was over 100 µM; in assay [6], 51 µM; in assay [16], 38 µM; in assay [17] it was 63 µM; in assay [21] it was over 100 µM. The CC30 in [5] is 29 µM; in assay [9] it was 98 µM; in [10], 93 µM; in [11], over 100 µM; in assay [18] it was 61 µM; in assay [22] it was 69 µM. Also, the figures for the AC30 in assay [7], in assay [8] and in assay [20] were 88 µM, 24 µM and 62 µM, respectively. The outcome in [15] was inactive.
